From ChEMBL document CHEMBL1135767, “Synthesis and initial evaluation for in vivo chelation of Pu(IV) of a mixed octadentate spermine-based ligand containing 4-carbamoyl-3-hydroxy-1-methyl-2(1H)-pyridinone and 6-carbamoyl-1-hydroxy-2(1H)-pyridinone” (2002)
“And” between values parts separate entries of the source, which are not always exact repeats. Equal entries are not always repeated.

Experiments:
[1] = test system: Mus musculus; assay: Removal of [238Pu] (i.v.) from mice by ligand injected 30 uM/kg intraperitoneally at 1 hr from skeleton; format: functional
Method in brief: (§1)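 238Pu(IV) citrate given iv to mice; ligand 30 µmol/kg (in 0.14 M NaCl, pH 7.4, volume scaled to body weight) injected ip at 1 h; killed at 24 h. Five mice per cage, excreta pooled per cage, chow from 4 h. Tissue and excreta Pu were counted by liquid scintillation alpha counting and given as %ID normalized to 100% recovery, mean ± SD.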

[2] = test system: Mus musculus; assay: Removal of [238Pu] (i.v.) from mice by ligand injected 30 uM/kg orally at 3 min normally fed after iv injection from whole body; format: functional
Method in brief: (§2)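 Normally fed mice got iv 238Pu(IV) citrate, then ligand 30 µmol/kg by gastric tube at 3 min, in 0.14 M NaCl pH 7.4 with weight-adjusted volume. The mice were killed at 24 h, with five per cage and excreta pooled per cage. Pu was counted by liquid scintillation alpha counting and reported as %ID normalized to 100% recovery.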

[3] = test system: Mus musculus; assay: Removal of [238Pu] (i.v.) from mice by ligand injected 30 uM/kg orally at 3 min fasted after iv injection from whole body; format: functional
Method in brief: (§3)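 Mice fasted 16 h got iv 238Pu(IV) citrate, then ligand 30 µmol/kg by gastric tube at 3 min (HOPO in 0.14 M NaCl, pH 7.4; weight-adjusted volume). Chow was given at 4 h and the mice were killed at 24 h. Tissues and pooled per-cage excreta were liquid-scintillation alpha-counted and expressed as %ID normalized to 100% recovery.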

[4] = test system: Mus musculus; assay: Removal of [238Pu] (i.v.) from mice by ligand injected 30 uM/kg intraperitoneally at 1 hr from liver tissue; format: functional; method in brief: as §1
[5] = test system: Mus musculus; assay: Removal of [238Pu] (i.v.) from mice by ligand injected 30 uM/kg orally at 3 min normally fed after iv injection from soft tissue; format: functional; method in brief: as §2
[6] = test system: Mus musculus; assay: Removal of [238Pu] (i.v.) from mice by ligand injected 30 uM/kg ip at 1 hr from feces and GI contents; format: functional
Method in brief: (§4)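 Mice received iv 238Pu(IV) citrate, then ip ligand (30 µmol/kg, 0.14 M NaCl pH 7.4) at 1 h. Feces plus GI contents were collected to 24 h kill, pooled per five-mouse cage and alpha-counted by liquid scintillation. Values are %ID normalized to total recovery. SD applies only to multiply replicated groups.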

[7] = test system: Mus musculus; assay: Removal of [238Pu] (i.v.) from mice by ligand injected 30 uM/kg orally at 3 min fasted after iv injection from urine excretia; format: functional; method in brief: as §3
[8] = test system: Mus musculus; assay: Removal of [238Pu] (i.v.) from mice by ligand injected 30 uM/kg intraperitoneally at 1 hr from kidneys; format: functional, Kidney; method in brief: as §1
[9] = test system: Mus musculus; assay: Removal of [238Pu] (i.v.) from mice by ligand injected 30 uM/kg orally at 3 min normally fed after iv injection from liver tissue; format: functional; method in brief: as §2
[10] = test system: Mus musculus; assay: Removal of [238Pu] (i.v.) from mice by ligand injected 30 uM/kg orally at 3 min fasted after iv injection from liver tissue; format: functional; method in brief: as §3
[11] = test system: Mus musculus; assay: Removal of [238Pu] (i.v.) from mice by ligand injected 30 uM/kg intraperitoneally at 1 hr from whole body; format: functional; method in brief: as §1
[12] = test system: Mus musculus; assay: Removal of [238Pu] (i.v.) from mice by ligand injected 30 uM/kg ip at 1 hr and orally at 3 min after iv injection from kidneys; format: functional, Kidney
Method in brief: (§5)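 Kidney Pu (%ID) at 24 h after iv 238Pu(IV) citrate was measured in mice given ligand 30 µmol/kg by one of two routes: ip at 1 h, or by gastric tube at 3 min to 16 h-fasted or normally fed mice. Kidneys were alpha-counted by liquid scintillation, and data were normalized to 100% recovery.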

[13] = test system: Mus musculus; assay: Removal of [238Pu] (i.v.) from mice by ligand injected orally at 3 min normally fed after iv injection from skeleton; format: functional; method in brief: as §2
[14] = test system: Mus musculus; assay: Removal of [238Pu] (i.v.) from mice by ligand injected 30 uM/kg orally at 3 min fasted after iv injection from skeleton; format: functional; method in brief: as §3
[15] = test system: Mus musculus; assay: Removal of [238Pu] (i.v.) from mice by ligand injected 30 uM/kg orally at 3 min fasted after iv injection from feces and GI contents; format: functional; method in brief: as §3
[16] = test system: Mus musculus; assay: Removal of [238Pu] (i.v.) from mice by ligand injected 30 uM/kg intraperitoneally at 1 hr from urine excretia; format: functional; method in brief: as §1
[17] = test system: Mus musculus; assay: Removal of [238Pu] (i.v.) from mice by ligand injected 30 uM/kg orally at 3 min normally fed after iv injection from feces and GI contents; format: functional; method in brief: as §2
[18] = test system: Mus musculus; assay: Removal of [238Pu] (i.v.) from mice by ligand injected 30 uM/kg orally at 3 min fasted after iv injection from soft tissue; format: functional; method in brief: as §3
[19] = test system: Mus musculus; assay: Removal of [238Pu] (i.v.) from mice by ligand injected 30 uM/kg intraperitoneally at 1 hr from soft tissue; format: functional; method in brief: as §1
[20] = test system: Mus musculus; assay: Removal of [238Pu] (i.v.) from mice by ligand injected 30 uM/kg orally at 3 min normally fed after iv injection from kidneys; format: functional, Kidney; method in brief: as §2
[21] = test system: Mus musculus; assay: Removal of [238Pu] (i.v.) from mice by ligand injected 30 uM/kg at 3 min normally fed after iv injection from urine excretia; format: functional; method in brief: as §2
[22] = test system: Mus musculus; assay: Removal of [238Pu] (i.v.) from mice by ligand injected 30 umol/kg intraperitoneally at 1 hr from skeleton; format: functional; method in brief: as §1
[23] = test system: Mus musculus; assay: Removal of [238Pu] (i.v.) from mice by ligand injected 30 uM/Kg intraperitoneally at 1 hr from kidneys; format: functional, Kidney; method in brief: as §1
[24] = test system: Mus musculus; assay: Removal of [238Pu] (i.v.) from mice by ligand injected 30 uM/Kg intraperitoneally at 1 hr from skeleton; format: functional; method in brief: as §1
[25] = test system: Mus musculus; assay: Removal of [238Pu] (i.v.) from mice by ligand injected 30 uM/Kg orally at 3 min fasted after iv injection from urine excretia; format: functional; method in brief: as §3
[26] = test system: Mus musculus; assay: Removal of [238Pu] (i.v.) from mice by ligand injected 30 uM/Kg orally at 3 min fasted after iv injection from skeleton; format: functional; method in brief: as §3
[27] = test system: Mus musculus; assay: Removal of [238Pu] (i.v.) from mice by ligand injected 30 uM/Kg intraperitoneally at 1 hr from urine excretia; format: functional; method in brief: as §1
[28] = test system: Mus musculus; assay: Removal of [238Pu] (i.v.) from mice by ligand injected 30 uM/Kg orally at 3 min fasted after iv injection from whole body; format: functional; method in brief: as §3
[29] = test system: Mus musculus; assay: Removal of [238Pu] (i.v.) from mice by ligand injected 30 uM/Kg intraperitoneally at 1 hr from soft tissue; format: functional; method in brief: as §1
[30] = test system: Mus musculus; assay: Removal of [238Pu] (i.v.) from mice by ligand injected 30 uM/Kg intraperitoneally at 1 hr from whole body; format: functional; method in brief: as §1
[31] = test system: Mus musculus; assay: Removal of [238Pu] (i.v.) from mice by ligand injected 30 uM/Kg ip at 1 hr from feces and GI contents; format: functional; method in brief: as §4
[32] = test system: Mus musculus; assay: Removal of [238Pu] (i.v.) from mice by ligand injected 30 uM/Kg orally at 3 min fasted after iv injection from soft tissue; format: functional; method in brief: as §3
[33] = test system: Mus musculus; assay: Removal of [238Pu] (i.v.) from mice by ligand injected 30 uM/Kg orally at 3 min fasted after iv injection from liver tissue; format: functional; method in brief: as §3
[34] = test system: Mus musculus; assay: Removal of [238Pu] (i.v.) from mice by ligand injected 30 uM/Kg intraperitoneally at 1 hr from liver tissue; format: functional; method in brief: as §1
[35] = test system: Mus musculus; assay: Removal of [238Pu] (i.v.) from mice by ligand injected 30 uM/Kg ip at 1 hr and orally at 3 min after iv injection from kidneys; format: functional, Kidney; method in brief: as §5
[36] = test system: Mus musculus; assay: Removal of [238Pu] (i.v.) from mice by ligand injected 30 uM/Kg orally at 3 min fasted after iv injection from feces and GI contents; format: functional; method in brief: as §3

| Structure (SMILES) | ID [1] | ID [2] | ID [3] | ID [4] | ID [5] | ID [6] | ID [7] | ID [8] | ID [9] | ID [10] | ID [11] | ID [12] | ID [13] | ID [14] | ID [15] | ID [16] | ID [17] | ID [18] | ID [19] | ID [20] | also measured |
| --- | --- | --- | --- | --- | --- | --- | --- | --- | --- | --- | --- | --- | --- | --- | --- | --- | --- | --- | --- | --- | --- |
| O=C(NCCCN(CCCCN(CCCNC(=O)c1cccc(=O)n1O)C(=O)c1cccc(=O)n1O)C(=O)c1cccc(=O)n1O)c1cccc(=O)n1O | 8% | 16% | 24% and 14% | 8.9% and 5.4% | 1.5% | 57% and 65% | 26% | 0.2% and 0.1% | 5.9% | 11% and 4.2% | 18% and 14% | 0.1% | 8.8% | 12% and 8% | 51% and 60% | 25% and 21% | 57% | 1.3% and 1.1% | 1.6% and 0.8% | 0.2% | ID [21]: 27%; ID [22]: 7.5% |
| Cn1ccc(C(=O)NCCCN(CCCCN(CCCNC(=O)c2ccn(C)c(=O)c2O)C(=O)c2cccc(=O)n2O)C(=O)c2cccc(=O)n2O)c(O)c1=O | 9.1% | 11% | 11% | 11% | 0.9% | 51% | 28% | 0.2% | 2.4% | 2.2% | 22% | 0.09% | 7.4% | 7.8% | 61% | 27% | 58% | 0.8% | 1% | 0.1% | ID [21]: 31% |
| O=C([O-])CN(CCN(CC(=O)[O-])CC(=O)[O-])CCN(CC(=O)[O-])CC(=O)[O-].[Ca+2].[Na+].[Na+].[Na+] [PENTETATE CALCIUM TRISODIUM] | – | – | – | – | – | – | – | – | – | – | – | – | – | – | – | – | – | – | – | – | ID [23]: 1.2%; ID [24]: 14%; ID [25]: 15%; ID [26]: 40%; ID [27]: 55%; ID [28]: 79%; ID [29]: 2.9%; ID [30]: 37%; ID [31]: 8.4%; ID [32]: 5.1%; ID [33]: 33%; ID [34]: 19%; ID [35]: 0.7%; ID [36]: 6.5% |
